Test results as given in ChEMBL document CHEMBL1629449, “Structure-based design, synthesis, and pharmacological evaluation of 3-(aminoalkyl)-5-fluoroindoles as myeloperoxidase inhibitors” (J Med Chem, 2010).

Tests used:
Myeloperoxidase [1] = target: T1, Myeloperoxidase (Homo sapiens, UniProt P05164); test: Inhibition of recombinant MPO mediated taurine chlorination by microplate reader method; type: single protein
T1 sequence (P05164 whole entry): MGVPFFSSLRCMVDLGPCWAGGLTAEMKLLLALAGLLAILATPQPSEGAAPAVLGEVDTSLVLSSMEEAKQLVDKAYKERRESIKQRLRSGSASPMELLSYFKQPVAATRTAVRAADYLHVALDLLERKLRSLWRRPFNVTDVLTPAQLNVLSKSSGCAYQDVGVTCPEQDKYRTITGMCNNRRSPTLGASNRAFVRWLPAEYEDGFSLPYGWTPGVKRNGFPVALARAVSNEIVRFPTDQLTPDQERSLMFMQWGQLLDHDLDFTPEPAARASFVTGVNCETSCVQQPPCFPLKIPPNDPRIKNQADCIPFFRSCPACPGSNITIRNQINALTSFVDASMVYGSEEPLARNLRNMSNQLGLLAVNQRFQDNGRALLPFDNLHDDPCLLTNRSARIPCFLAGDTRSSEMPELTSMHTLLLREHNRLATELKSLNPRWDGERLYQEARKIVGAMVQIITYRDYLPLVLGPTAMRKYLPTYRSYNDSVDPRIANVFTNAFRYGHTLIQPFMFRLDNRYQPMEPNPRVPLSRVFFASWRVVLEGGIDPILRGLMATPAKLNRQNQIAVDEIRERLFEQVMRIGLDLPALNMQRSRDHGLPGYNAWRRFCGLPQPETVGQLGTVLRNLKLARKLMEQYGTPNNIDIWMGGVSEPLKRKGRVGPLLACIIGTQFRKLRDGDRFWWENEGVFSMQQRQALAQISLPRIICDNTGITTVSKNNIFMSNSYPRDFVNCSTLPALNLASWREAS
Outline: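 Recombinant MPO (40 nM) was incubated with taurine (15 mM) in pH 7.4 phosphate buffer (10 mM/300 mM NaCl) with compound up to 20 μM at 37 °C. The reaction was started with H2O2 (100 μM) and stopped with catalase after 5 min. Taurine chloramine was read with thionitrobenzoic acid at 412 nm. The no-H2O2 control was set as 100% inhibition. IC50 is the mean ± SD of 3 independent experiments.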

Myeloperoxidase [2] = target: T1, Myeloperoxidase; test: Inhibition of recombinant MPO mediated LDL oxidation using MPO/Cl-/H2O2 system
Outline: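 LDL was isolated from human plasma by ultracentrifugation. It was oxidised at 37 °C in PBS pH 7.2 with MPO (1 μg/mL), LDL (1000 μg/mL), HCl (4 mM), H2O2 (100 μM) and test drug, final concentrations. The reaction was stopped after 5 min on ice. Oxidised LDL was detected by ELISA with Mab AG9 (A405). Most IC50s came from three concentrations (1000, 100, 50 nM).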

[3] = target: T2, Myeloperoxidase (Homo sapiens) (UniProt P05164); test: Inhibition of recombinant MPO assessed as rate of electron donation to MPO redox intermediate compound I by sequential mixing stopped flow spectroscopy
T2 sequence (whole entry): T1 sequence (P05164 whole entry)
Outline: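 Stopped-flow kinetics at pH 7.4, 25 °C, in 200 mM phosphate buffer with 2% (v/v) organic solvent. Purified MPO (purity index at least 0.86) at 8 μM was premixed with 80 μM H2O2. Each kobs is the mean of at least three determinations. k3 was taken as the slope of kobs versus substrate concentration.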

[4] = target: T2, Myeloperoxidase (Homo sapiens); test: Inhibition of recombinant MPO assessed as rate of electron donation to MPO redox intermediate compound II by sequential mixing stopped flow spectroscopy
Outline: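 Stopped-flow at pH 7.4, 25 °C, in 200 mM phosphate buffer. Each kobs is the mean of at least three determinations. The second-order rate constant was taken as the slope of kobs versus substrate concentration.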

Row | SMILES | IC50 (Myeloperoxidase [1]) | IC50 (Myeloperoxidase [2]) | Activity [3] | Activity [4]
1 | CNCCc1c[nH]c2ccc(F)cc12 | 200 nM | 650 nM |  | 
2 | NCCCCc1c[nH]c2ccc(F)cc12 |  | 12 nM | 1.1 ×10⁷ /M/s | 360 M⁻¹ s⁻¹
3 | CCCCNCCc1c[nH]c2ccc(F)cc12 | 1030 nM | 250 nM |  | 
4 | NCCc1c[nH]c2ccc(F)cc12 |  | 940 nM |  | 
5 | Fc1ccc2[nH]cc(CCN3CCCC3)c2c1 |  | 1030 nM |  | 
6 | CCCCNCCCc1c[nH]c2ccc(F)cc12 | 1500 nM | 17 nM |  | 
7 | CN1CCN(CCc2c[nH]c3ccc(F)cc23)CC1 | 200 nM | 650 nM |  | 
8 | CCNCCCc1c[nH]c2ccc(F)cc12 | 300 nM | 190 nM |  | 
9 | CN(C)CCCc1c[nH]c2ccc(F)cc12 |  | 49 nM |  | 
10 | CN1CCN(CCCc2c[nH]c3ccc(F)cc23)CC1 | 350 nM | 310 nM |  | 
11 | CCCNCCCc1c[nH]c2ccc(F)cc12 | 170 nM | 340 nM |  | 
12 | NCCCCCCc1c[nH]c2ccc(F)cc12 |  | 580 nM |  | 
13 | NCCCc1c[nH]c2ccc(F)cc12 |  | 650 nM |  | 
14 | CCNCCc1c[nH]c2ccc(F)cc12 | 300 nM | 850 nM |  | 
15 | NCc1c[nH]c2ccc(F)cc12 | 900 nM | > 1000 nM |  | 
16 | CNCCCc1c[nH]c2ccc(F)cc12 | 200 nM | 26 nM |  | 
17 | CCCNCCc1c[nH]c2ccc(F)cc12 | 800 nM | 460 nM |  | 
18 | CN1CCN(Cc2c[nH]c3ccc(F)cc23)CC1 | 1000 nM | > 1000 nM |  | 
19 | CN(C)CCc1c[nH]c2ccc(F)cc12 |  | 580 nM |  | 
20 | NCCCCCc1c[nH]c2ccc(F)cc12 |  | 5 nM | 1 ×10⁷ /M/s | 506 M⁻¹ s⁻¹
21 | CCN(CC)Cc1c[nH]c2ccc(F)cc12 | 200 nM | > 1000 nM |  | 
22 | Fc1ccc2[nH]cc(CCCN3CCCC3)c2c1 | 320 nM | 210 nM |  | 
23 | CCN(CC)CCCc1c[nH]c2ccc(F)cc12 | 350 nM | 390 nM |  | 
24 | CCN(CC)CCc1c[nH]c2ccc(F)cc12 |  | 510 nM |  | 
